13 compounds from ChEMBL document CHEMBL1250525, “Structure-activity relationships in 1,4-benzodioxan-related compounds. 10. Novel α1-adrenoreceptor antagonists related to openphendioxan: synthesis, biological evaluation, and α1d computational study” (Bioorg Med Chem, 2010) can be followed below.

Assay [1] addresses T1, Alpha-1D adrenergic receptor (Homo sapiens, UniProt P25100).
T1 sequence (P25100 whole entry): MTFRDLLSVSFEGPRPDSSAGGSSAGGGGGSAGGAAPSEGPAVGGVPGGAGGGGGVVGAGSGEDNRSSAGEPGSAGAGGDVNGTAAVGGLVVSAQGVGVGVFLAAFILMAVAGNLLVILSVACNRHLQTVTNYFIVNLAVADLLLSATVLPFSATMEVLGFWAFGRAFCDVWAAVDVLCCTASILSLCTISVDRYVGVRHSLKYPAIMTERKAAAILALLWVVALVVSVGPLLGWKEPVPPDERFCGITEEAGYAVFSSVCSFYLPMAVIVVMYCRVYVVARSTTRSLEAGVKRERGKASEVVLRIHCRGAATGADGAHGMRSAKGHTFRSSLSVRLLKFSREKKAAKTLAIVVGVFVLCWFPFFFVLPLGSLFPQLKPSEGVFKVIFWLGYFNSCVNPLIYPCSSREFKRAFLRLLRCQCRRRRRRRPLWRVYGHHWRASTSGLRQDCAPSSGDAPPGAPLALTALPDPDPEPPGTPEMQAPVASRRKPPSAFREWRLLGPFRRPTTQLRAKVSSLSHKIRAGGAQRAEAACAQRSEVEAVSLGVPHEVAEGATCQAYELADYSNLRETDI
The experiment in a line: Displacement of [3H]prazosin from human adrenergic Alpha-1D expressed in CHO cells. The class given is cell-based. The gist of the method: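 Membranes (30 µg protein) from CHO cells stably expressing each cloned human α1 subtype, labelled with [3H]prazosin. Nonspecific binding with 10 µM phentolamine. Stopped with ice-cold Tris–HCl and filtration on 0.2% polyethyleneimine-treated glass-fibre filters. Ki from IC50 by Cheng–Prusoff, nonlinear fitting. Mean ± SE of 2–3 experiments in triplicate.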

Assay [2] concerns the target T2, 5-hydroxytryptamine receptor 1A (Homo sapiens, UniProt P08908).
T2 sequence (P08908 whole entry): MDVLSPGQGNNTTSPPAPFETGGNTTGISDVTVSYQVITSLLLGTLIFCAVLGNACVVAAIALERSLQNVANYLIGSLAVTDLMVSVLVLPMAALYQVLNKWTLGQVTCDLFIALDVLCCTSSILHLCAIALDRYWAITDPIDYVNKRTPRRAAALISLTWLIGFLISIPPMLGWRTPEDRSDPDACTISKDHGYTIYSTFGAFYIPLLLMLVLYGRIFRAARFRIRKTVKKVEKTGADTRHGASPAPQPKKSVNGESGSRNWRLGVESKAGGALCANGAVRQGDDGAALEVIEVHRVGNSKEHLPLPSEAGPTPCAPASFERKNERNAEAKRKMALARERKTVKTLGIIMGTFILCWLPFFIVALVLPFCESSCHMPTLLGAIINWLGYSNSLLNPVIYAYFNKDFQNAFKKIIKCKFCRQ
In words: Displacement of [3H]8-OH-DPAT from human adrenergic 5HT1A expressed in human HeLa cells. The class given is cell-based. The gist of the method: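 HeLa cells stably carrying human 5-HT1A clone G-21, grown in DMEM with 10% FCS. Membranes in 50 mM Tris–HCl pH 7.4, 2.5 mM MgCl2, 10 µM pargyline, with 0.7–1.4 nM [3H]8-OH-DPAT for 30 min at 30 °C. Nonspecific binding with 10 µM 5-HT. Filtration stop. Ki by Cheng–Prusoff. Mean ± SE of 2–3 experiments in triplicate.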
On the technique in general: Loss of bound radioactivity is the signal in a displacement assay; it reports binding, not function.

For assay [3], the target named is T3, Alpha-1A adrenergic receptor (Rattus norvegicus) (UniProt P43140).
T3 sequence (whole entry): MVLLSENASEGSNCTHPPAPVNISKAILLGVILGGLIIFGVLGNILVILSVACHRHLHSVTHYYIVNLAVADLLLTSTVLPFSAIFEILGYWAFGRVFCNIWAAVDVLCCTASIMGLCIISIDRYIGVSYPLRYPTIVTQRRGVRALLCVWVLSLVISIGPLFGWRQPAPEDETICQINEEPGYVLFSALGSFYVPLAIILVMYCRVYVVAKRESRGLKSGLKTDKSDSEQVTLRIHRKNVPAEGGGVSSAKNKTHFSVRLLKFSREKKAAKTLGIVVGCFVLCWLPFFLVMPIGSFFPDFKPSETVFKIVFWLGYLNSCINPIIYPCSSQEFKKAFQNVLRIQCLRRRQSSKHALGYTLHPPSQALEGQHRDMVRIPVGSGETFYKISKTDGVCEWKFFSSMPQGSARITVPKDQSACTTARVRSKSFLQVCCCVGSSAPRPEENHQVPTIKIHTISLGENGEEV
The experiment in a line: Antagonist activity at adrenergic alpha1A receptor in Wistar rat vas deference assessed as inhibition of (-)-noradrenaline-indcuced contraction. The class given is functional. The gist of the method:
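Tissue in Tyrode with 0.1 µM cocaine, equilibrated 60 min with washes every 15 min, primed twice with 10 µM noradrenaline. A noradrenaline curve gave the basal response. Antagonist 30 min, then 30 min washing, then a new agonist curve.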

Assay [4] concerns the target T4, Alpha-1D adrenergic receptor (Rattus norvegicus) (UniProt P23944).
T4 sequence (whole entry): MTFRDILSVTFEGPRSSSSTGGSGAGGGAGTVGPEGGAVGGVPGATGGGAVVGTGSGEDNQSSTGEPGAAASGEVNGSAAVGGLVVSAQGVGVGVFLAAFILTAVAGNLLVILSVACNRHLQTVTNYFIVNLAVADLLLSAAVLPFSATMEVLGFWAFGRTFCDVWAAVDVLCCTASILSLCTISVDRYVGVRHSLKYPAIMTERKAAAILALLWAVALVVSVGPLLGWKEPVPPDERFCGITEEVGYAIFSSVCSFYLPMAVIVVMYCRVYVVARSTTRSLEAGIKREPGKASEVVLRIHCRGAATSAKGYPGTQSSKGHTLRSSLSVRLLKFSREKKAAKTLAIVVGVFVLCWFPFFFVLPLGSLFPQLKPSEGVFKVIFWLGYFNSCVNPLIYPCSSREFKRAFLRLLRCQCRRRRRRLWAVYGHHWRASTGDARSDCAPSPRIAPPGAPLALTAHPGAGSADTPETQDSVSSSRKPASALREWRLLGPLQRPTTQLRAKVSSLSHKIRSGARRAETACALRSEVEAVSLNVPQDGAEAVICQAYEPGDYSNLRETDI
In words: Antagonist activity at adrenergic Alpha-1D receptor in Wistar rat thoracic aorta assessed as inhibition of (-)-noradrenaline-indcuced contraction. The format is functional, tissue-based.

One may read the Ki as a dissociation constant, usually derived from enzyme kinetics or from competition with a known ligand. A low value points to higher affinity. The term pKb denotes the Kb on a negative log10 scale, so that one unit is a factor of ten. As for `CCOc1ccccc1OCCNCCOc1ccccc1OCc1ccccc1`, the values for the Ki in assay [1] and in assay [2] were 3.72 nM and 5.01 nM, respectively. For the same compound, the pKb came out at 8.03 in assay [3] and 8.35 in assay [4].

For `c1ccc(COc2ccccc2OCCNCCOc2ccccc2)cc1`, the Ki was 17.8 nM in assay [1] and 7.94 nM in assay [2]. Moreover, the pKb was 7.65 in assay [3] and 7.32 in assay [4].

As to `COc1cccc(OC)c1[S+]([O-])CCNCCOc1ccccc1OCc1ccccc1` (configuration not stated), the inhibition constant Ki in assay [1] is 2.75 nM; in assay [2] it was 3.16 nM. The pKb in assay [3] stood at 7.95; in assay [4] it was 7.49.

Regarding `Cc1cccc(C)c1OCCNCCOc1ccccc1OCc1ccccc1`, the Ki is 14.1 nM in assay [1] and 15.8 nM in assay [2]. Further, the pKb turned out to be 7.33 in assay [3] and 7.59 in assay [4].

As to `CCOc1cccc(OCC)c1OCCNCCOc1ccccc1OCc1ccccc1`, the Ki is 0.389 nM in assay [1] and 31.6 nM in assay [2]. The pKb in assay [3] was found to be 7.92; in assay [4] it was 8.03.

In the case of `COc1cccc(OC)c1SCCNCCOc1ccccc1OCc1ccccc1`, the inhibition constant (Ki) in assay [1] is 0.178 nM; in assay [2], 15.8 nM. In addition, the negative-log Kb (pKb) was determined as 8.74 in assay [3] and 9.47 in assay [4].

Consider `COc1ccccc1OCCNCCOc1ccccc1OCc1ccccc1`, for which the Ki was 3.98 nM in assay [1] and 2.51 nM in assay [2]. The values for the negative logarithm of the Kb (pKb) in assay [3] and in assay [4] were 7.95 and 8.08, respectively.

For `COc1cccc(OC)c1CCCNCCOc1ccccc1OCc1ccccc1`, the Ki was 1.2 nM in assay [1] and 2.51 nM in assay [2]. The results for the pKb in assay [3] and in assay [4] were 7.8 and 8.12, respectively.

Consider `COc1cccc(Cl)c1OCCNCCOc1ccccc1OCc1ccccc1`, for which the Ki was 0.741 nM in assay [1] and 31.6 nM in assay [2]. Also, the figures for the negative-log Kb (pKb) in assay [3] and in assay [4] were 8.16 and 8.74, respectively.

In the case of `Clc1cccc(Cl)c1OCCNCCOc1ccccc1OCc1ccccc1`, the Ki in assay [1] was 7.08 nM; in assay [2] it was 31.6 nM. Further, the values for the pKb in assay [3] and in assay [4] were 6.57 and 8.02, respectively.

`Oc1cccc(O)c1OCCNCCOc1ccccc1OCc1ccccc1`: the Ki in assay [1] was 15.1 nM; in assay [2], 12.6 nM. For the same compound, the pKb in assay [3] and in assay [4] was 7.44 in each case.

In the case of `COc1cccc(C)c1OCCNCCOc1ccccc1OCc1ccccc1`, the figures for the Ki in assay [1] and in assay [2] were 0.912 nM and 3.98 nM, respectively. The pKb in assay [3] was determined as 8.35; in assay [4] it was 8.36.

Turning to `COc1cccc([N+](=O)[O-])c1OCCNCCOc1ccccc1OCc1ccccc1`, the Ki in assay [1] was 0.513 nM; in assay [2] it was 15.8 nM. Besides, the pKb amounted to 8.41 in assay [3] and 8.92 in assay [4].
